Compound activity as filed in PubChem.
5-HT1A blocker = antagonists of human 5-HT1a serotonin receptor; P08908; CHO 5-HT1a Ga15 NFAT-bla reporter, antagonist mode; inhibition, % at 10 µM; hit rate 0.68% among 62,000; AID 612;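 active means inhibition above the mean of all tested compounds plus 3 SD, cut at about 43% in these data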;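 further: receptor stimulated by 5-CT agonist at 100 nM near EC80; beta-lactamase reporter measured by ratiometric fluorescence of a cleavable substrate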
5HT1E antag = 5-HT1E (human) receptor antagonism; AID 571; inhibition, % at 6 µM; P28566; hit rate 0.99% among 65,000; CHO 5-HT1E Ga15 NFAT-bla reporter, FRET, antagonist;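 active means inhibition above a set limit, the mean inhibition across every tested compound plus 3 SD, cut at about 29% in these data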;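 further: signal is the 460 over 535 nm emission ratio of beta-lactamase substrate; 0% = agonist plus DMSO wells and 100% = wells without agonist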
5HT1a ag = activates the human 5-HT1a serotonin receptor. P08908. CHO 5-HT1a Ga15 NFAT-bla reporter, FRET ratio; 0% basal, 100% maximal reference agonist. activation, % at 10 µM. hit rate 0.56% among 65,000;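 active means activation above the screen-wide mean activation plus 3 SD, cut at about 19% in these data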;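 further: 0% = DMSO wells and 100% = 5-CT at EC100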
S1P1 ag-PAM = S1P1 (human) agonism or agonism potentiation | activation, % at 9.5 µM | P21453 | S1P1 CRE-bla cells, forskolin, beta-lactamase FRET, potentiator mode; S1P1 agonist co-added at EC20, 2 nM; 100% = saturating reference agonist, 0% = basal | hit rate 0.57% among 56,000;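 active means activation above a cutoff set at the mean activation of all tested compounds plus 3 SD, cut at about 54% in these data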;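 further: forskolin at 4 µM as EC80 and the EC20 agonist is SEW2871; 100% = SEW2871 at its EC100 plus forskolin at EC80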
S1P3 ag = S1P3 (human) receptor agonism; Q99500; S1P3 NFAT-BLA reporter cells, FRET ratio; relative to 1 µM S1P, basal subtracted; activation, % at 4.5 µM; hit rate 0.1% among 60,000;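 active means activation above the screen-wide mean plus 3 SD, cut at about 4.5% in these data, passing the limit was not always enough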
Target sequence (Q99500 whole entry, looked up): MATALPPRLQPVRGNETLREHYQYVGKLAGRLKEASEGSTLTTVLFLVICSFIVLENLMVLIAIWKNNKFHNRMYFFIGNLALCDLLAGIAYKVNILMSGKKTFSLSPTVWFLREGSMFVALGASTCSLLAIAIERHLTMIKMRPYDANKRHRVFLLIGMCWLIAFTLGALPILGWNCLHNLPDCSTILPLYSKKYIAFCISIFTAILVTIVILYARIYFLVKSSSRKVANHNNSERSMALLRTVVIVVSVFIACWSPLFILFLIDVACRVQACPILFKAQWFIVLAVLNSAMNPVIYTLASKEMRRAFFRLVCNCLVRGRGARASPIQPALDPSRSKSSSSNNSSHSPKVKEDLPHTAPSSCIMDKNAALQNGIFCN
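Benchmarks: high control 1 µM S1P / System: stable CHO line with human S1P3, Gα16, NFAT-BLA reporter / Dosing: single compound concentration, 4.5 µM final / Timing: 4 h compound at 37 °C, 2 h substrate at RT / Measured by: FRET β-lactamase substrate fluorescence, excitation 405 nm, 460/535 nm emission ratio, background-subtracted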
HTR1E agonist = agonists of human 5-HT1E serotonin receptor; hit rate 0.69% among 65,000; CHO 5-HT1E Ga15 NFAT-bla reporter, FRET; 0% DMSO wells, 100% control agonist wells; activation, % at 6 µM; P28566;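 active means activation above a set limit, the screen-wide mean activation plus 3 SD, cut at about 8.5% in these data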;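 further: 100% = positive control agonist at 1 µM giving full maximal response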
* = called active by the depositor; . = no result shown. Rows were chosen to be rich in hits. Some 3% of all compounds tested hit in one or more screens of this group.

SMILES | 5-HT1A blocker | 5HT1E antag | 5HT1a ag | S1P1 ag-PAM | S1P3 ag | HTR1E agonist
O=c1c2ccccc2[se]n1-c1ccccc1 | . | 13 | -2 | 1 | -3 | -1
O=P1(Nc2ccc(F)cc2)COc2ccccc2OC1 | -2 | -7 | 1 | -5 | -1 | 0
c1cc2n(c1)-c1c(ccc3c1OCO3)CNC2c1ccc2c(c1)OCO2 (stereo unspecified) | 36 | 11 | 0 | 25 | 0 | 0
CCn1c(O)c(C=NCCc2c[nH]c3ccccc23)c(=O)[nH]c1=O | 12 | 5 | 0 | -7 | -1 | 17*
CCCCn1c(O)c(C(C)=NC(Cc2c[nH]c3ccccc23)C(=O)OC)c(=O)[nH]c1=O (stereo unspecified) | -5 | -9 | -3 | -19 | 0 | 1
CCCCNC(=O)c1c(N)n(CCCOC)c2nc3ccccc3nc12 | 18 | 20 | 17 | . | . | 4
Oc1ccc(C2NCc3ccccc3-n3cccc32)cc1Cl (stereo unspecified) | -7 | 6 | 2 | 94* | 0 | 1
COCCOC(=O)c1c(N)n(Cc2ccco2)c2nc3ccccc3nc12 | . | 11 | 2 | -25 | -3 | 0
Cc1ccc2c(c1)C1CN(C)CCC1N2C(=O)c1ccc(Br)o1 (stereo unspecified) | 60* | -5 | -3 | . | . | 0
OCCN(CC#CC(O)(c1ccccc1)C1CCCC1)CCO (stereo unspecified) | 4 | -2 | -3 | -1 | -1 | 1
Cc1n[nH]c(C)c1CCN | 7 | 6 | -2 | -1 | 0 | -1
CC(=O)c1cccc(OCC(O)CN2CC=C(c3ccccc3)CC2)c1 (stereo unspecified) | 65* | 11 | 5 | -4 | -1 | -1
CC(C(=O)N1CCC2(CC1)OCCO2)C1Sc2ccccc2NC1=O (stereo unspecified) | 3 | 6 | -3 | -1 | -2 | 0
O=c1cccc2n1CC1CC2CN(c2ncnc3c2cnn3-c2ccc(Cl)cc2)C1 (stereo unspecified) | 1 | -4 | 3 | . | . | 0
CN1C[C@H](CNC(=O)OCc2ccccc2)C[C@@H]2c3cccc4c3c(cn4C)C[C@H]21 | . | 9 | 85* | -8 | 50 | 22*
Cc1c(C(=O)N2CCC3(CC2)OCCO3)sc2ncnc(N3CCN(c4ccccn4)CC3)c12 | -12 | 9 | 0 | 1 | -1 | 0
CCOC(=O)c1cc2c(cn1)[nH]c1ccccc12 | . | 32* | 2 | 11 | -4 | -1
CCCNC(=O)c1c(N)n(Cc2ccc3c(c2)OCO3)c2nc3ccccc3nc12 | -8 | -2 | 36* | -46 | 18 | 6
Cc1nc2cc(C(F)(F)F)ccc2n1C1CCN(Cc2nnnn2Cc2ccc3c(c2)OCO3)CC1 | 9 | 37* | 0 | 16 | 0 | 0
COc1ccc(C2NCc3ccc4c(c3-n3cccc32)OCO4)cc1O (stereo unspecified) | 65* | 31* | -1 | 9 | -1 | 0
